From ChEMBL document CHEMBL1151715, “Novel D-xylose derivatives stimulate muscle glucose uptake by activating AMP-activated protein kinase alpha” (J Med Chem, 2008)
Active and inactive are the calls of the source. No cut-off for these calls is given here.

Key:
L6 [1] = experiment: Effect on [3H]2-deoxy-D-glucose uptake in rat L6 cells at 50 uM relative to control; type: functional
How it was run: (§1)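 L6 myotubes were held in αMEM with 2% FCS and 23.0 mM D-glucose for 24 h. They were then treated with increasing concentrations in medium with 10% FCS and 23.0 mM D-glucose for 7 or 18 h; vehicle controls ran 18 h. After washing, uptake was measured with 0.1 mM dGlc plus 1.3 µCi/mL [3H]dGlc in PBS pH 7.4 for 5 min at room temperature. Ice-cold PBS stop, SDS lysis, scintillation counting; basal rate set to 100%.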

[2] = Cytotoxicity against rat L6 cells by MTT assay; type: cell-based
How it was run: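 MTT assay on L6 myotubes after the treatment incubations: MTT at 2 mg/mL in αMEM for 30 min at 37 °C, formazan dissolved in DMSO, absorbance read at 570 nm.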

L6 [3] = experiment: Effect on [3H]2-deoxy-D-glucose uptake in rat L6 cells at 150 uM relative to control; type: functional; how it was run: as §1
L6 [4] = experiment: Activation of 5-AMP-induced AMPKalpha in rat L6 cells assessed as […] phosphorylation at 0.25 M relative to control; type: cell-based
How it was run: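 AICAR-type positive control on L6 myotubes: 0.25 M D-sorbitol for 30 min. Whole-cell lysates were blotted for total AMPKα and phospho-Thr172 AMPKα, detected by ECL, with bands quantified by densitometry.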

L6 [5] = experiment: Increase in [3H]2-deoxy-D-glucose uptake in rat L6 cells preincubated with 23 mM D-glucose for 24 hrs at 5 mM after 7 hrs relative to control; type: functional
How it was run: (§2)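 L6 myotubes were preconditioned 24 h at 23.0 mM D-glucose, then given fresh αMEM with 23.0 mM D-glucose plus agent for 7 h. Insulin (200 nM) was added for the last 30 min. A 5-min [3H]dGlc uptake (0.1 mM dGlc, 1.3 µCi/mL) was run in PBS at room temperature, with the 23.0 mM glucose basal rate set to 100%.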

L6 [6] = experiment: Effect on [3H]2-deoxy-D-glucose uptake in rat L6 cells at 20 mM upto 48 hrs relative to control; type: functional
L6 [7] = experiment: Effect on [3H]2-deoxy-D-glucose uptake in rat L6 cells at 5 mM after 7 hrs relative to control in presence of insulin; type: functional, cell-based; how it was run: as §2
L6 [8] = experiment: Increase in [3H]2-deoxy-D-glucose uptake in rat L6 cells at 20 mM preincubated 24 hrs with D-glucose assessed after 6 hrs relative to control; type: functional
How it was run: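 L6 myotubes were preconditioned 24 h at 23.0 mM D-glucose, then incubated up to 10 h in the same medium plus pentose (20.0 mM for time course; dose-response for half-maximal and maximal). Cells were washed with PBS, then given a 5-min room-temperature uptake of 0.1 mM dGlc with 1.3 µCi/mL [3H]dGlc. Counts were normalised to protein against untreated controls.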

L6 [9] = experiment: Effect on [3H]2-deoxy-D-glucose uptake in rat L6 cells at 100 uM relative to control; type: functional; how it was run: as §1
L6 [10] = experiment: Effect on [3H]2-deoxy-D-glucose uptake in rat L6 cells at 200 uM relative to control; type: functional; how it was run: as §1
Homo sapiens = organism: Homo sapiens; experiment: Activation of 5-AMP-induced AMPKalpha in human skeletal muscle cells assessed as […] phosphorylation at 4 mM relative to control
How it was run: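 Primary human skeletal muscle myoblasts (rectus abdominis, donor) were differentiated into myotubes using the supplier's protocol. The agent was given at 4 mM for 1 h. Whole-cell lysates were separated by SDS-PAGE and Western blotted for AMPKα and […]-AMPKα, with HRP anti-rabbit IgG and ECL detection. Bands were quantified by film densitometry.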

CC1(C)OC[C@H]2O[C@@H]3OC(C)(C)O[C@@H]3[C@H]2O1
fold change (FC) (L6 [1]): 1.08 | MCC [2]: 100 µM

CO[C@H]1C(O)OC[C@@H](O)[C@@H]1O (stereo partly specified)
MCC [2]: 50000 µM

CCCCCCCCCCCC(=O)S[C@@H]1OC[C@@H](O)[C@H](O)[C@H]1O
MCC [2]: 400 µM | fold change (FC) (L6 [3]): 0.98

OC[C@@H](O)[C@@H](O)[C@H](O)[C@@H](O)CO
Activity (L6 [4]): Active

CO[C@H]1[C@H](O)COC(O)[C@@H]1O (stereo partly specified)
fold change (FC) (L6 [5]): 2.1

CO[C@@H]1COC(O)[C@H](O)[C@H]1O (stereo partly specified)
fold change (FC) (L6 [6]): 0.99 | MCC [2]: 50000 µM

CCO[C@H]1[C@H](O)COC(O)[C@@H]1O (stereo partly specified)
fold change (FC) (L6 [5]): 2.79 | Activity (L6 [7]): Active

OC1OC[C@@H](O)[C@@H](O)[C@@H]1O (stereo partly drawn) [D-ARABINOSE]
fold change (FC) (L6 [8]): 1.38

CCCS[C@@H]1OC[C@@H](O)[C@H](O)[C@H]1O
MCC [2]: 200 µM | fold change (FC) (L6 [9]): 0.92

CO[C@H]1OC[C@@H](O)[C@H](O)[C@H]1O
fold change (FC) (L6 [5]): 1.98 | Activity (L6 [7]): Active

CC(=O)O[C@@H]1OC[C@@H](OC(C)=O)[C@H](OC(C)=O)[C@H]1OC(C)=O
fold change (FC) (L6 [10]): 0.99 | fold change (FC) (L6 [6]): 1.05 | MCC [2]: 500 µM

COC(OC)[C@@H]1OC(c2ccccc2)O[C@@H]2COC(c3ccccc3)O[C@@H]21 (stereo partly specified)
MCC [2]: 300 µM | fold change (FC) (L6 [3]): 1.06

CO[C@@H]1OC[C@@H](OC(=O)c2ccccc2)[C@H](OC(=O)c2ccccc2)[C@H]1OC(=O)c1ccccc1
MCC [2]: 250 µM | fold change (FC) (L6 [3]): 1.01

O[C@H]1OC[C@@H](OCc2ccccc2)[C@H](OCc2ccccc2)[C@H]1OCc1ccccc1
MCC [2]: 200 µM | fold change (FC) (L6 [9]): 0.94

CC1(C)O[C@H]2O[C@H](CO)[C@H](O)[C@H]2O1
fold change (FC) (L6 [1]): 0.94 | MCC [2]: 150 µM

COC[C@H]1OC(O)[C@H](O)[C@H]1O (stereo partly specified)
fold change (FC) (L6 [6]): 1.03 | MCC [2]: 50000 µM

COC(OC)[C@@H]1OC(c2ccc(F)cc2)O[C@@H]2COC(c3ccc(F)cc3)O[C@@H]21 (stereo partly specified)
MCC [2]: 250 µM

CCOC1OC[C@@H](O)[C@H](O)[C@H]1O (stereo partly specified)
fold change (FC) (L6 [6]): 1.01 | MCC [2]: 50000 µM

CO[C@@H]1OC[C@@H](OC(=O)C(C)(C)C)[C@H](OC(=O)C(C)(C)C)[C@H]1OC(=O)C(C)(C)C
MCC [2]: 150 µM | fold change (FC) (L6 [9]): 1.03

CCCCO[C@H]1[C@H](O)COC(O)[C@@H]1O (stereo partly specified)
fold change (FC) (L6 [6]): 0.94 | MCC [2]: 1000 µM

O[C@@H]1[C@@H](O)[C@@H](OCc2ccccc2)OC[C@H]1O
MCC [2]: 500 µM | fold change (FC) (L6 [9]): 0.9

NC(=O)c1ncn([C@@H]2O[C@H](COP(=O)(O)O)[C@@H](O)[C@H]2O)c1N
Activity (Homo sapiens): Active

CCCO[C@H]1[C@H](O)COC(O)[C@@H]1O (stereo partly specified)
fold change (FC) (L6 [5]): 3.89 | Activity (L6 [7]): Active
